Laboratory results from ChEMBL document CHEMBL2163264, “Identification and synthesis of substituted pyrrolo[2,3-d]pyrimidines as novel firefly luciferase inhibitors” (Bioorg Med Chem, 2012).
Calls of active or inactive are those of the source. No cut-off for these calls is given here.

Key:
[1] = target: T1, Luciferin 4-monooxygenase (Photinus pyralis, UniProt P08659); experiment: Mixed-type inhibition of Photinus pyralis luciferase using D-luciferin as substrate after 20 mins by bioluminescence assay
Procedure, shortened: (§1)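 Photinus pyralis firefly luciferase (32 nM) in buffer A (1 M glycine-Tris, 10 mM EDTA, 100 mM MgSO4, pH 7.8) preincubated with inhibitor or buffer 20 min in the dark at room temperature. D-luciferin varied 3.125–200 µM with ATP fixed at 250 µM. Luminescence read. Apparent Km and Vmax from nonlinear Michaelis–Menten fit. Three independent assays in triplicate.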

[2] = target: Luciferin 4-monooxygenase (Photinus pyralis) (UniProt P08659); experiment: Mixed-type inhibition of Photinus pyralis luciferase using D-luciferin as substrate at 10 uM after 20 mins by bioluminescence assay
[3] = target: T1, Luciferin 4-monooxygenase; experiment: Mixed-type inhibition of Photinus pyralis luciferase using D-luciferin as substrate after 20 mins by Michaelis-Menten plot; procedure, shortened: as §1
[4] = target: T1, Luciferin 4-monooxygenase; experiment: Uncompetitive inhibition of Photinus pyralis luciferase using 50 uM D-luciferin as substrate after 20 mins by nonlinear regression analysis in presence of 25 to 500 uM ATP
Procedure, shortened: (§2)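 ATP-dependence kinetics: 32 nM P. pyralis luciferase in pH 7.8 glycine-Tris/EDTA/MgSO4 buffer, preincubated 20 min with inhibitor in the dark at room temperature. ATP varied 25–500 µM with D-luciferin fixed at 50 µM, read by bioluminescence. Double-reciprocal plots were examined. Apparent Km and Vmax came from nonlinear Michaelis–Menten fitting. Three independent assays in triplicate.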

[5] = target: Luciferin 4-monooxygenase (Photinus pyralis) (UniProt P08659); experiment: Uncompetitive inhibition of Photinus pyralis luciferase using 50 uM D-luciferin as substrate after 20 mins by Lineweaver-Burk plot in presence of 25 to 500 uM ATP; procedure, shortened: as §2
[6] = target: T1, Luciferin 4-monooxygenase; experiment: Competitive inhibition of Photinus pyralis luciferase using 3.125 to 200 uM D-luciferin as substrate after 20 mins by Michaelis-Menten plot in presence of 250 uM ATP; procedure, shortened: as §1

Sequence of Luciferin 4-monooxygenase (Photinus pyralis) (P08659 whole entry): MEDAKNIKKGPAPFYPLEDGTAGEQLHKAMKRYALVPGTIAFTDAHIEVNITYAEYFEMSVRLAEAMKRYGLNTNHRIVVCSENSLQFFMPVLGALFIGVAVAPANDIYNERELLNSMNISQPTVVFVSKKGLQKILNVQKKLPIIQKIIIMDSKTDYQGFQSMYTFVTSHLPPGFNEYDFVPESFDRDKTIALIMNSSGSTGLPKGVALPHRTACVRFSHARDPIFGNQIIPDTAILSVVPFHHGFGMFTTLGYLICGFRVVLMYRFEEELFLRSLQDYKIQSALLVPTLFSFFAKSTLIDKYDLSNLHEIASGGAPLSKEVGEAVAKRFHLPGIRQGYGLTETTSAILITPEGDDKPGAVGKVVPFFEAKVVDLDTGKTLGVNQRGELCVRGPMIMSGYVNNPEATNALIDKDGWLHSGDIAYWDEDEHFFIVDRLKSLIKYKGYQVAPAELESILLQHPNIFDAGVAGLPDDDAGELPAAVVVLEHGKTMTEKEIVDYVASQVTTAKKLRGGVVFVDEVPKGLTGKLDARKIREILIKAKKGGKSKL
T1 sequence (P08659 whole entry): as above

Compound | IC50 [1] | inhibition [2] | also measured
CN(C)c1ccc(Oc2ncnc3c2ccn3CC(C)(C)C)cc1 | 120 nM | – | –
C=C(C)Cn1ccc2c(Oc3ccc(N)cc3)ncnc21 | 120 nM | – | –
COc1ccc(Cn2ccc3c(Oc4ccc(N)cc4)ncnc32)cc1 | – | 26% | –
Nc1ccc(Oc2ncnc3c2ccn3Cc2ccc(C(F)(F)F)cc2)cc1 | – | 7% | –
CC(C)n1ccc2c(Oc3ccccc3N)ncnc21 | 7300 nM | – | –
Nc1ccc(Oc2ncnc3c2ccn3C2CCCC2)cc1 | 290 nM | – | –
CC(C)(C)Cn1ccc2c(Oc3ccc(N)cc3)ncnc21 | 80 nM | – | –
NC(=O)Cn1ccc2c(Oc3ccc(N)cc3)ncnc21 | – | 21% | –
C=C(C)Cn1ccc2c(Oc3ccc(NC)cc3)ncnc21 | 60 nM | – | –
C=C=Cn1ccc2c(Oc3ccc(N)cc3)ncnc21 | 9430 nM | – | –
Nc1ccc(Oc2ncnc3c2ccn3Cc2ccccc2)cc1 | – | 46% | –
Nc1ccc(Oc2ncnc3[nH]ccc23)cc1 | – | 19% | –
CNc1ccc(Oc2ncnc3c2ccn3CC(C)(C)C)cc1 | 70 nM | – | –
CCOC(=O)Cn1ccc2c(Oc3ccc(N)cc3)ncnc21 | – | 33% | –
C=C(C)Cn1ccc2c(Oc3ccc(N(C)C)cc3)ncnc21 | 90 nM | – | –

The next lines start with results.

IC50 [1] | inhibition [2] | Compound | also measured
14700 nM | – | CC(C)n1ccc2c(Oc3cccc(N)c3)ncnc21 | –
– | 9% | CC(C)n1ccc2c(Oc3ccc(N)cc3)nc(S(C)(=O)=O)nc21 | –
180 nM | – | CC(C)n1ccc2c(Oc3ccc(N(C)C)cc3)ncnc21 | –
10800 nM | – | CC(C)n1ccc2c(Oc3ccc(N)cc3)nc(N)nc21 | –
310 nM | – | CC(C)Cn1ccc2c(Oc3ccc(N)cc3)ncnc21 | –
– | 48% | Cn1ccc2c(Oc3ccc(N)cc3)ncnc21 | –
2240 nM | – | C=CCn1ccc2c(Oc3ccc(N)cc3)ncnc21 | –
7530 nM | – | CC(C)=CCn1ccc2c(Oc3ccc(N)cc3)ncnc21 | –
360 nM | – | CC(C)n1ccc2c(Oc3ccc(N)cc3)ncnc21 | Ki [3]: 220 nM; Ki [4]: 340 nM; inhibition [5]: Active; Ki [6]: 1430 nM
– | 31% | CSc1nc(Oc2ccc(N)cc2)c2ccn(C(C)C)c2n1 | –
6460 nM | – | CC(C)CCn1ccc2c(Oc3ccc(N)cc3)ncnc21 | –
130 nM | – | CNc1ccc(Oc2ncnc3c2ccn3C(C)C)cc1 | –
3510 nM | – | CCn1ccc2c(Oc3ccc(N)cc3)ncnc21 | –
